The results in this text go back to ChEMBL document CHEMBL1128272, “Stereoselective LSD-like activity in a series of d-lysergic acid amides of (R)- and (S)-2-aminoalkanes” (J Med Chem, 1995).

Activity calls are given as the source filed them. The calls are words filed in the database; no cut-off is given here.

Experiment [1] relates to Rattus norvegicus. The experiment can be described thus: Compound was tested for its effect on animals. Value reported as number of rats disrupted in trained rats at a dose of 500 (nmol/kg). In kind it is functional. The essentials: (§1)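 Two-lever drug discrimination in food-restricted rats (~80% free-feeding weight) trained on FR 50 to tell saline from LSD tartrate (186 nmol/kg, 0.08 mg/kg ip, 30 min pre-session). Test drugs were given ip in saline, 1 mL/kg. Test sessions ran under extinction, ending at 50 presses on either lever. Testing required 85% training accuracy. Counts of rats tested and disrupted were recorded, plus the percentage selecting the drug lever.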

For experiment [2], the system named is Rattus norvegicus. The experiment can be described thus: Effective dose in trained rats was determined at a dose of 63 (nmol/kg) Value in parentheses are with 95% confidence intervals. Format: functional.
Experiment [3] relates to Rattus norvegicus. The experiment can be described thus: Compound was tested for its effect on animals. Value reported as number of rats disrupted in trained rats at a dose of 250 (nmol/kg). In kind it is functional. In short, it runs like this: as §1
The subject of experiment [4] is Rattus norvegicus. Kind of experiment: Compound was tested for its effect on animals. Value reported as number of rats disrupted in trained rats at a dose of 125 (nmol/kg). In kind it is functional. In short, it runs like this:
as §1

Experiment [5] has as its system Rattus norvegicus. Kind of experiment: Percentage of animals selecting drug lever in trained rats at a dose 250 (nmol/kg). Format: functional. In short, it runs like this:
as §1

For experiment [6], the system named is Rattus norvegicus. The experiment can be described thus: Potency in trained rats was determined with relative to reference compound […] at a dose of 63 (nmol/kg). In kind it is functional.
Experiment [7] relates to Rattus norvegicus. Kind of experiment: Compound was tested for its effect on animals. Value reported as number of rats disrupted in trained rats at a dose of 63 (nmol/kg). In kind it is functional. In short, it runs like this:
as §1

In experiment [8] the test system is Rattus norvegicus. Kind of experiment: Percentage of animals selecting drug lever in trained rats at a dose 125 (nmol/kg). In kind it is functional. The essentials:
as §1

Experiment [9] has as its target 5-hydroxytryptamine receptor 2A (Rattus norvegicus, UniProt P14842). Kind of experiment: Binding affinity was measured against 5-hydroxytryptamine 2A receptor by displacement of [3H]- ketanserin by lysergic acid amides. The essentials: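 Rat frontal cortex membranes from pooled male Sprague-Dawley rats, preincubated at 37 °C, in 50 mM Tris HCl (pH 7.4) with 0.5 mM Na2EDTA, 0.1% ascorbate, 10 μM pargyline and 5.7 mM CaCl2. Triplicates. Three to four experiments combined.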
(In general: Loss of bound radioactivity is the signal in a displacement assay; it reports binding, not function.)

In experiment [10] the test system is Rattus norvegicus. Kind of experiment: Percentage of animals selecting drug lever in trained rats at a dose 63 (nmol/kg). Format: functional. In short, it runs like this:
(§2)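 Drug-naive rats held at about 80% of free-feeding weight were trained on a two-lever FR50 food schedule to tell ip LSD tartrate (186 nmol/kg, 0.08 mg/kg) from saline, given 30 min before sessions. Test drugs were given ip in saline (1 mL/kg). Tests ran under extinction and ended at 50 presses on either lever. Rats had to hold 85% correct on training days. Read-out was % selecting the drug lever per dose.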

For experiment [11], the system named is Rattus norvegicus. Kind of experiment: Percentage of animals selecting drug lever in trained rats at a dose 500 (nmol/kg). Format: functional. The essentials: as §2
In experiment [12] the target is T1, 5-hydroxytryptamine receptor 1A (Rattus norvegicus, UniProt P19327).
T1 sequence (P19327 whole entry): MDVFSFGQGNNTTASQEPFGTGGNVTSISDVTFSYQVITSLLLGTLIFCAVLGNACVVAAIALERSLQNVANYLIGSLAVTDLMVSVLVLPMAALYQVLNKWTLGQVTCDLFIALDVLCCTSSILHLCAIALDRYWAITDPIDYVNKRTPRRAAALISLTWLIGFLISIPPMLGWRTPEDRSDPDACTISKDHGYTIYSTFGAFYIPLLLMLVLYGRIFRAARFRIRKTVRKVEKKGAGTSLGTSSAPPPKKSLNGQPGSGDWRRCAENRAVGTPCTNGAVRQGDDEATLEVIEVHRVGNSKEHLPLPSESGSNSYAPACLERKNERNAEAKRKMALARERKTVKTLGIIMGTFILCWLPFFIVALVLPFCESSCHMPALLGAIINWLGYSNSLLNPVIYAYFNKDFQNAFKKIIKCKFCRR
The experiment can be described thus: Binding affinity was measured against 5-hydroxytryptamine 1A receptor by displacement of [3H]8-OH-DPAT by lysergic acid amides. In short, it runs like this:
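Rat hippocampal membranes from pooled male Sprague-Dawley rats, preincubated at 37 °C, in 50 mM Tris HCl (pH 7.4) with 0.5 mM Na2EDTA, 0.1% ascorbate and 10 μM pargyline. Competition against 0.75 nM [3H]-8-OH-DPAT for 10 min at 37 °C, then GF/C filtration and scintillation counting. Triplicates. Three to four experiments combined, analysed with EBDA/LIGAND.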

Experiment [13] deals with Rattus norvegicus. Kind of experiment: Percentage of animals selecting drug lever in trained rats at a dose 426 (nmol/kg). Format: functional. The essentials:
as §1

The test system of experiment [14] is Rattus norvegicus. The experiment can be described thus: Effective dose in trained rats was determined at a dose of 213 (nmol/kg). Format: functional, organism-based.
Experiment [15] concerns Rattus norvegicus. The experiment can be described thus: Percentage of animals selecting drug lever in trained rats at a dose 639 (nmol/kg). Format: functional. The essentials: as §2
For experiment [16], the system named is Rattus norvegicus. Kind of experiment: Compound was tested for its effect on animals. Value reported as number of rats disrupted in trained rats at a dose of 426 (nmol/kg). Format: functional. The essentials:
as §1

For experiment [17], the system named is Rattus norvegicus. The experiment can be described thus: Percentage of animals selecting drug lever in trained rats at a dose 213 (nmol/kg). Format: functional. The essentials:
as §1

Experiment [18] deals with Rattus norvegicus. The experiment can be described thus: Compound was tested for its effect on animals. Value reported as number of rats disrupted in trained rats at a dose of 213 (nmol/kg). In kind it is functional. In short, it runs like this:
as §1

In experiment [19] the test system is Rattus norvegicus. The experiment can be described thus: Compound was tested for its effect on animals. Value reported as number of rats disrupted in trained rats at a dose of 639 (nmol/kg). Format: functional. The essentials:
as §1

The subject of experiment [20] is Rattus norvegicus. Kind of experiment: Percentage of animals selecting drug lever in trained rats at a dose 55 (nmol/kg). Format: functional. The essentials:
as §2

The subject of experiment [21] is Rattus norvegicus. Kind of experiment: Percentage of animals selecting drug lever in 1-Trained rats at a dose 110 (nmol/kg). Format: functional. The essentials:
as §1

Experiment [22] concerns Rattus norvegicus. Kind of experiment: Compound was tested for its effect on animals. Value reported as number of rats disrupted in trained rats at a dose of 110 (nmol/kg). In kind it is functional. The essentials:
as §1

Experiment [23] concerns Rattus norvegicus. Kind of experiment: Percentage of animals selecting drug lever in 1-Trained rats at a dose 220 (nmol/kg). In kind it is functional. The essentials:
as §1

For experiment [24], the system named is Rattus norvegicus. The experiment can be described thus: Compound was tested for its effect on animals. Value reported as number of rats disrupted in trained rats at a dose of 55 (nmol/kg). Format: functional. In short, it runs like this:
as §1

Experiment [25] relates to Rattus norvegicus. Kind of experiment: Potency in trained rats was determined with relative to reference compound […] at a dose of 55 (nmol/kg). Format: functional.
In experiment [26] the test system is Rattus norvegicus. Kind of experiment: Compound was tested for its effect on animals. Value reported as number of rats disrupted in trained rats at a dose of 220 (nmol/kg). Format: functional. The essentials: as §1
For experiment [27], the system named is Rattus norvegicus. Kind of experiment: Effective dose in trained rats was determined at a dose of 55 (nmol/kg) Value in parentheses are with 95% confidence intervals. Format: functional.
The subject of experiment [28] is Rattus norvegicus. The experiment can be described thus: Potency in trained rats was determined with relative to reference compound […] at a dose of 12 (nmol/kg). Format: functional.
Experiment [29] deals with Rattus norvegicus. Kind of experiment: Compound was tested for its effect on animals. Value reported as number of rats disrupted in trained rats at a dose of 93 (nmol/kg). In kind it is functional. The essentials:
as §1

Experiment [30] deals with Rattus norvegicus. The experiment can be described thus: Compound was tested for its effect on animals. Value reported as number of rats disrupted in trained rats at a dose of 23 (nmol/kg). Format: functional. In short, it runs like this:
as §1

Experiment [31] has as its system Rattus norvegicus. Kind of experiment: Effective dose in trained rats was determined at a dose of 12 (nmol/kg). In kind it is functional.
The test system of experiment [32] is Rattus norvegicus. Kind of experiment: Compound was tested for its effect on animals. Value reported as number of rats disrupted in trained rats at a dose of 186 (nmol/kg). Format: functional. The essentials: as §1
In experiment [33] the test system is Rattus norvegicus. The experiment can be described thus: Percentage of animals selecting drug lever in 1-Trained rats at a dose 186 (nmol/kg). In kind it is functional. In short, it runs like this:
as §1

The subject of experiment [34] is Rattus norvegicus. Kind of experiment: Percentage of animals selecting drug lever in trained rats at a dose 93 (nmol/kg). In kind it is functional. In short, it runs like this:
as §2

Experiment [35] has as its system Rattus norvegicus. Kind of experiment: Percentage of animals selecting drug lever in trained rats at a dose 47 (nmol/kg). Format: functional. In short, it runs like this:
as §2

The test system of experiment [36] is Rattus norvegicus. The experiment can be described thus: Compound was tested for its effect on animals. Value reported as number of rats disrupted in trained rats at a dose of 47 (nmol/kg). In kind it is functional. In short, it runs like this:
as §1

The test system of experiment [37] is Rattus norvegicus. The experiment can be described thus: Percentage of animals selecting drug lever in trained rats at a dose 23 (nmol/kg). Format: functional. In short, it runs like this:
as §1

For experiment [38], the system named is Rattus norvegicus. The experiment can be described thus: Percentage of animals selecting drug lever in trained rats at a dose 12 (nmol/kg). In kind it is functional. In short, it runs like this: as §1
Experiment [39] deals with Rattus norvegicus. Kind of experiment: Compound was tested for its effect on animals. Value reported as number of rats disrupted in trained rats at a dose of 12 (nmol/kg). In kind it is functional. The essentials:
as §1

Sequence of 5-hydroxytryptamine receptor 2A (P14842 whole entry): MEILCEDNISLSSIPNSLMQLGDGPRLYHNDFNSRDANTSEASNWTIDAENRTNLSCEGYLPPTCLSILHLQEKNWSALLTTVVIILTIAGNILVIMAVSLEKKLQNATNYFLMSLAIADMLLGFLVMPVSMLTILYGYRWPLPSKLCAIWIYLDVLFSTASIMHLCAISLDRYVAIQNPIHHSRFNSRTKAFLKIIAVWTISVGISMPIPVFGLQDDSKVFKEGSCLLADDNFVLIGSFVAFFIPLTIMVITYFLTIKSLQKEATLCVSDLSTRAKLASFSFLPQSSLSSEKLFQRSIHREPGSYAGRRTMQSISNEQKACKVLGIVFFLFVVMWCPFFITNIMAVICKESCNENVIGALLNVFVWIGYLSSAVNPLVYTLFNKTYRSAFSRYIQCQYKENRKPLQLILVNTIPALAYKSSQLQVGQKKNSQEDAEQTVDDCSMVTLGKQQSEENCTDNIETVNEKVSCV

For `CCC(CC)NC(=O)[C@@H]1C=C2c3cccc4[nH]cc(c34)C[C@H]2N(C)C1`, the D in the experiment with Rattus norvegicus [1] was found to be 14%; in the experiment with Rattus norvegicus [3], 0%; with Rattus norvegicus [4], 0%; in the experiment with Rattus norvegicus [7], 0%. Besides, in the experiment with Rattus norvegicus [2], the ED50 (commonly the midpoint of the dose-response relation) amounted to 0.052 µmol/kg. Also, the SDL in the experiment with Rattus norvegicus [5] was 85%; with Rattus norvegicus [8], 67%; in the experiment on Rattus norvegicus [10], 58%; in the experiment on Rattus norvegicus [11], 92%. In the experiment on Rattus norvegicus [6], this compound gave a Potency of 0.92. Also, the inhibition constant Ki – broadly, a dissociation constant, usually derived from enzyme kinetics or from competition with a known ligand – in [9] was 8 nM; in experiment [12], 2.1 nM.
Take `CCCCCC(C)NC(=O)[C@@H]1C=C2c3cccc4[nH]cc(c34)C[C@H]2N(C)C1` (stereo partly specified): the Ki in experiment [9] stood at 357 nM; in [12] it was 14 nM.
Regarding `CCCCC(C)NC(=O)[C@@H]1C=C2c3cccc4[nH]cc(c34)C[C@H]2N(C)C1` (stereo partly specified), the SDL in the experiment with Rattus norvegicus [13] was 0%; in the experiment on Rattus norvegicus [15], 0%; in the experiment with Rattus norvegicus [17], 29%. Besides, the ED50 result with Rattus norvegicus [14] is “inactive”. Besides, the D was 30% in the experiment with Rattus norvegicus [16], 30% in the experiment with Rattus norvegicus [18] and 12.5% in the experiment with Rattus norvegicus [19]. The Ki was 55 nM in [9] and 4.9 nM in [12].
Take `CCC[C@@H](C)NC(=O)[C@@H]1C=C2c3cccc4[nH]cc(c34)C[C@H]2N(C)C1`: the SDL is recorded as 14% with Rattus norvegicus [20], 44% in the experiment on Rattus norvegicus [21] and 100% in the experiment on Rattus norvegicus [23]. Also, the values for the D in the experiment on Rattus norvegicus [22], in the experiment on Rattus norvegicus [24] and in the experiment on Rattus norvegicus [26] were 0%, 0% and 30%, respectively. Moreover, the Ki in experiment [9] came to 4.5 nM; in [12], 0.6 nM. This compound also had a Potency in the experiment on Rattus norvegicus [25] of 0.47. Besides, the ED50 in the experiment with Rattus norvegicus [27] came out at 0.102 µmol/kg.
`CC[C@@H](C)NC(=O)[C@@H]1C=C2c3cccc4[nH]cc(c34)C[C@H]2N(C)C1` returned a Potency in the experiment with Rattus norvegicus [28] of 1.45. Besides, the D in the experiment with Rattus norvegicus [29], in the experiment with Rattus norvegicus [30], with Rattus norvegicus [32], in the experiment on Rattus norvegicus [36] and with Rattus norvegicus [39] was 0% each time. The same compound registered an ED50 in the experiment with Rattus norvegicus [31] of 0.033 µmol/kg. The SDL is listed as 88% with Rattus norvegicus [33]; 75% in the experiment on Rattus norvegicus [34]; 75% in the experiment on Rattus norvegicus [35]; 50% with Rattus norvegicus [37]; 13% in the experiment on Rattus norvegicus [38]. The compound also came in with a Ki in [9] of 8.8 nM.
